High-throughput results deposited in PubChem by several laboratories.
Only some compounds are listed: those with a hit (about 2.9% of all), similar ones and a draw of the others.
HSP90 inh: HSP90 inhibitors, primary screen, cell lysate, luminescence; Rabbit reticulocyte lysate, luciferase refolding luminescence, 3 h; Heat shock protein HSP 90 (rabbit reticulocyte lysate; luciferase refolding); AID 1789, 2009; inhibition, % at 5.6 µM; 0.91% of 290,000 active;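 active = inhibition above the screen-wide mean plus 3 SD, computed separately per campaign, cut at about 16% in these data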;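 note: 0% = DMSO wells and 100% = 60 µM geldanamycin wells; inhibitors lower the luminescence because luciferase stays unfolded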
SENP7 inh: SENP7 protease inhibitors, primary screen, biochemical, luminescence, uHTS; AID 434973, 2010; recombinant SENP7, Z-RLRGG-aminoluciferin luminescence, 40 min; 1.5% of 330,000 active; Sentrin-specific protease 7 (Homo sapiens), Q9BQF6; inhibition, % at 5 µM;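 active = inhibition above about 50% at the single test dose, limit read from the data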;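 note: plate controls were DMSO with enzyme for no effect and no enzyme buffer wells for full effect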
Target sequence (Q9BQF6 706-1050 limits assumed): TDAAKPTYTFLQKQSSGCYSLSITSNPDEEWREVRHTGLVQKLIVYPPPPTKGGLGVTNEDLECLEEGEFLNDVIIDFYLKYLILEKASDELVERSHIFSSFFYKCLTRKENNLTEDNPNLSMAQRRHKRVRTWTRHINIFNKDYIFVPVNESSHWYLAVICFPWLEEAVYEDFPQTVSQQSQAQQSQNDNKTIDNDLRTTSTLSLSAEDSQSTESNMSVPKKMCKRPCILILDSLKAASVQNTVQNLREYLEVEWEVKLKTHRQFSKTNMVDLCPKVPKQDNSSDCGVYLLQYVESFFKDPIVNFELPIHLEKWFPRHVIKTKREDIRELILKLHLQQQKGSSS
SENP1 FRET inh: human SENP1 catalytic domain inhibitors, primary screen, biochemical, FRET, uHTS; Sentrin-specific protease 1 (Homo sapiens), Q9P0U3; recombinant SENP1 catalytic domain, CyPet-SUMO1-YPet FRET cleavage; inhibition, % at 10 µM; 0.21% of 360,000 active;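 active = inhibition at least 30% at 10 µM, raw YFP signal under a set limit, fluorescence ratio 0.5 to 1.5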;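 note: 0% = enzyme with DMSO and 100% = no enzyme wells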
Target sequence (Q9P0U3 419-644 limits assumed): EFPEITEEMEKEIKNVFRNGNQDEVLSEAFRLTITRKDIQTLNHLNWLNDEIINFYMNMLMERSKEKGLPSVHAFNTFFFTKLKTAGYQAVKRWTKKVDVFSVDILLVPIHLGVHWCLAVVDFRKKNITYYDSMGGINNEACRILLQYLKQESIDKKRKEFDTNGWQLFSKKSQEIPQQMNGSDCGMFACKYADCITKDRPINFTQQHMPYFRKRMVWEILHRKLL
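Test system: human SENP1 catalytic domain; medium: Tris pH 8 buffer plus EDTA, NaCl, BME, BSA, NP40, catalase; incubation: 50 min reaction at room temperature; technique: FRET, CFP and YFP emission; controls: no-enzyme low control and enzyme-plus-DMSO high control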
SENP8 block-1: human SENP8 protease inhibitors, primary screen, biochemical, fluorescence, Nedd8 protein substrate, uHTS; recombinant SENP8; Sentrin-specific protease 8 (Homo sapiens), Q96LD8; 0.64% of 360,000 active; inhibition, % at 20 µM; in the data active = inhibition mostly above about 40%, no sharp cut-off; inactive = mostly below about 27%
SENP8 block-2: SENP8 protease inhibitors, primary screen, biochemical, luminescence | Sentrin-specific protease 8 (Homo sapiens), Q96LD8 | purified SENP8, Z-RLRGG-aminoluciferin cleavage | inhibition, % at 10 µM | 1.2% of 330,000 active | AID 2540, 2010; in the data active = inhibition above about 50%
SENP6 inh: SENP6 protease inhibitors, primary screen, biochemical, luminescence, uHTS | Sentrin-specific protease 6 (Homo sapiens), Q9GZR1 | Recombinant SENP6 catalytic domain, aminoluciferin luminescence | 1.8% of 330,000 active | inhibition, % at 10 µM;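 active = inhibition above about 50% at the single tested dose, limit read from the data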;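 note: plate controls were DMSO wells with enzyme for no effect and DMSO wells lacking enzyme for full effect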
SENP8 conf: SENP8 protease inhibitors, retest, confirmation, biochemical, luminescence, single concentration; shares compounds with SENP7 inh; Recombinant SENP8, Z-RLRGG-aminoluciferin luminescence, 60 min; inhibition, % at 12.5 µM; 40% of 6,200 active;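 active = mean inhibition across replicates above about 50%, limit read from the data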
SENP6 conf: SENP6 protease inhibitors, confirmation, biochemical, luminescence, single concentration; 58% of 6,200 active; inhibition, % at 12.5 µM; shares compounds with SENP7 inh; recombinant SENP6, Z-RLRGG-aminoluciferin luminescence
SENP7 confirm: SENP7 protease inhibitors, retest, confirmation, biochemical, luminescence, single concentration. shares compounds with SENP7 inh. recombinant SENP7, Z-RLRGG-aminoluciferin luminescence, 40 min. inhibition, % at 12.5 µM. 69% of 6,200 active
Casp3 select: caspase-3 protease inhibitors, confirmation, selectivity assay for SENP inhibitor project, biochemical, single concentration; shares compounds with SENP7 inh; purified caspase-3, Z-DEVD-aminoluciferin luminescence, 60 min; inhibition, % at 12.5 µM; 60% of 6,200 active; AID 488918, 2010;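 active = mean inhibition above about 50%, limit read from the data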;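 note: plate controls were enzyme with DMSO for no effect and wells without caspase-3 for full effect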
Luc interf: counter-screen for SENP inhibitors: luminescence interference; Pre-incubated SENP8/Z-RLRGG-aminoluciferin, luciferase luminescence interference; shares compounds with SENP7 inh; AID 488919; 39% of 6,200 active; inhibition, % at 12.5 µM;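 active = mean inhibition above about 50% when retested at one dose, limit read from the data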;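 note: plate controls were DMSO wells with completed reaction for no effect and substrate without enzyme for full effect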
The depositor's hits bear a star; i = inactive; · = no result shown.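 Rule for the calls, unless noted: active = mean inhibition above about 50% in the one-dose retest (limit read from the data); inactive = the rest.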

SMILES	HSP90 inh	SENP7 inh	SENP1 FRET inh	SENP8 block-1	SENP8 block-2	SENP6 inh	SENP8 conf	SENP6 conf	SENP7 confirm	Casp3 select	Luc interf
CC(=O)c1sc(NC(=O)c2ccccc2C)nc1C	-0.4	81.7*	2.1	6.1	66.8*	78.6*	40.2	67.3*	93.1*	90.1*	51.9*
c1ccc(CSc2ccc(-c3ccco3)nn2)cc1	-1.3	18.3	4.8	-3.1	19.4	60.4*	20.8	53.9*	78.6*	52.4*	10.5
Cc1cccc2c1OCC/C2=N\NC(=O)COc1ccccc1Cl	-6.8	72.6*	0.5	-215.7	-33.4	-40.9	8.5	6.5	3.4	-3.3	-8.3
Brc1ccc(-c2noc(-c3ccccn3)n2)o1	11.3	91.1*	-2.4	22.8	86.2*	85.3*	40.4	86.3*	98.6*	93.1*	38.8
COc1cccc(Nc2nc(-c3sc(NC(=O)CC(C)C)nc3C)cs2)c1	4.1	6.7	-6.5	-77.3	2.7	-13.2	·	·	·	·	·
Nc1cc(=O)[nH]c(SCC(=O)NNC(=O)c2ccccc2)n1	·	-13.0	-8.5	-2.5	1.9	-15.1	·	·	·	·	·
CCc1nc2ccc(C(=O)N(CC)CCN(C)C)cn2c1N(C)Cc1nccs1	·	·	-13.4	-19.9	·	·	·	·	·	·	·
COc1cccc(C(=O)/C=C/Nc2cccc(O)c2)c1	2.8	99.8*	-56.6	-77.7	95.4*	96.3*	99.0*	100.2*	103.3*	97.8*	97.9*
O=C(c1cccc(NS(=O)(=O)c2ccc(F)c(F)c2)c1)N1CCN(Cc2ccccc2)CC1	-5.5	8.6	-2.0	13.5	2.1	-7.6	·	·	·	·	·
Cc1csc(NC(=O)c2ccccc2C(=O)O)n1	7.8	-1.5	2.4	8.0	-28.9	-1.6	·	·	·	·	·
COC(=O)[C@]12C(=O)NC[C@H](CN1c1ccc(Cl)c(C)c1)N2C	·	99.8*	1.7	21.2	6.3	-9.3	-29.7	-17.6	-11.1	-11.7	-9.3
CSc1cccc(NC(=O)CNC(=O)C2CCCCC2)c1	-0.6	-0.3	0.4	16.2	2.0	13.4	·	·	·	·	·
COc1cc(/C=N\NC(=O)CC#N)ccc1OC/C=C/c1ccccc1	-0.2	10.0	-2.2	-41.1	-0.8	-2.9	·	·	·	·	·
NC(=O)c1ccccc1N/C=C/C(=O)c1ccc(Cl)cc1	-0.5	93.3*	-56.0	i	64.4*	83.7*	47.6	77.9*	75.7*	89.5*	28.8
Cc1nc(N/N=C\c2ccc3c(c2)OCO3)sc1C	10.2	2.5	-5.1	-67.8	-0.8	50.4*	36.6	43.5	75.0*	20.7	36.1
O=c1oc2ccccc2cc1-c1cn2cccnc2n1	1.2	47.4	-13.1	-349.0	36.1	58.5*	45.6	46.6	82.2*	81.7*	31.3
O=C(CN(C(=O)CCC(=O)Nc1ccccn1)c1ccccc1F)NCc1ccc2c(c1)OCO2	-3.7	1.7	-2.6	-3.2	-3.5	-3.3	·	·	·	·	·
CN(CC(=O)Nc1ccccc1Cl)C(=O)c1ccc(COc2ccccc2)cc1	·	-1.0	2.3	6.9	8.6	1.6	·	·	·	·	·
CSc1ccc(/C=N/NC(=O)c2sccc2C)cc1	1.0	100.4*	1.2	-158.3	92.3*	94.3*	13.8	60.6*	101.3*	62.8*	-5.0
CCOC(=O)N1CCN(C(=O)C[C@@H]2C[C@@]3(C(=O)OCC)CCCC=C3N(Cc3ccccc3)C2=O)CC1	·	·	3.3	16.7	·	·	·	·	·	·	·
Cc1ccc(C(=O)OCC(=O)Nc2sc3c(c2C#N)CCC3)cc1	-4.3	-13.1	-9.7	8.2	-14.7	-16.6	·	·	·	·	·
Cc1ccc(/C=C/C(=O)Nc2ccccc2C(N)=O)cc1	2.3	·	0.0	-0.2	·	·	·	·	·	·	·
Clc1cccc(CN2CCSCC2)c1	-0.1	-4.1	2.2	13.1	0.3	4.9	·	·	·	·	·
O=C(c1ccccc1)c1nnc(-c2ccccc2F)o1	-1.7	96.5*	-0.3	37.4	90.2*	85.3*	78.6*	95.5*	98.9*	89.7*	31.0
CCN(CC)CCNC(=S)NC(=O)c1cn(-c2ccccc2)nc1-c1ccc(OC)cc1	-1.3	-4.9	3.7	-4.1	-4.6	-3.7	·	·	·	·	·
SMILES	HSP90 inh	SENP7 inh	SENP1 FRET inh	SENP8 block-1	SENP8 block-2	SENP6 inh	SENP8 conf	SENP6 conf	SENP7 confirm	Casp3 select	Luc interf
C=CCNc1nc(C(=O)OCC(=O)Nc2c(Cl)cccc2C(F)(F)F)cs1	·	-3.6	-1.5	-2.3	-0.2	3.9	·	·	·	·	·
CCN(C(=O)COC(=O)CCOc1ccc(C(C)(C)C)cc1)c1c(N)n(Cc2ccccc2)c(=O)[nH]c1=O	·	·	0.2	4.1	·	·	·	·	·	·	·
O=C(COc1ccc(Cl)cc1)c1ccc(O)cc1O	-1.7	41.0	1.2	9.2	36.2	57.9*	54.4*	49.3	72.2*	66.6*	53.4*
CCN(CC)C(=O)C1=C(C)N(Cc2ccc(C(C)(C)C)cc2)C(=O)C(CC(=O)NCCCCc2ccccc2)C1 (stereo not given)	·	·	-0.8	-27.7	·	·	·	·	·	·	·
Cc1ccsc1C(=O)Nc1ccc2c(c1)OCCO2	14.6	91.8*	0.7	-3.6	84.8*	85.7*	90.1*	90.2*	99.0*	95.4*	91.0*
CC(C)NC(=O)N[C@H]1CC[C@H](CC(=O)NCc2ccc(Oc3ccccc3)cc2)O[C@@H]1CO	·	·	0.0	12.0	·	·	·	·	·	·	·
CCOC(=O)c1ccc(-c2ccc3c(c2)CCC3)nc1C	1.1	70.4*	0.8	21.3	52.5*	60.3*	57.2*	57.3*	80.4*	48.9	42.9
